Here are results for four molecules from ChEMBL document CHEMBL3526032, “Ablation of both organic cation transporter (OCT)1 and OCT2 alters metformin pharmacokinetics but has no effect on tissue drug exposure and pharmacodynamics” (Drug Metab Dispos, 2012).

The source made the active and inactive calls.

One data set deals with OCT2 over OCT1. Kind of data set: Selectivity for OCT2 (unknown origin) over OCT1 (unknown origin). It is filed as ADME. The conditions noted are these: human.
Data set [1] deals with Mus musculus. Kind of data set: Antidiabetic activity in wild type FVB mouse assessed as plasma insulin level at 300 mg/kg, po by oral glucose tolerance test. More on the design: dose 300 mg/kg. It is filed as functional, organism-based. The method, boiled down: (§1)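 Plasma insulin measured by immunoassay at 0, 30, 60, 90 and 120 min during an oral glucose tolerance test (2.5 g/kg) in 16-h fasted male FVB wild-type or Oct1/2-knockout mice. Oral vehicle or metformin (10-300 mg/kg) given 30 min before glucose.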

Data set [2] concerns Mus musculus. Kind of data set: Antidiabetic activity in Oct1/Oct2-knockout FVB mouse assessed as reduction in blood glucose level at 300 mg/kg, po by oral glucose tolerance test relative to control. It counts as functional, organism-based. The arrangement: dose 300 mg/kg. The method, boiled down:
(§2)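 Male FVB mice, wild type or Oct1/2-knockout, fasted 16 h. Day 1: oral vehicle (1% hydroxyethyl cellulose/0.25% polysorbate-80/0.05% antifoam) given at -30 min. Day 8: oral metformin 10-300 mg/kg instead. At 0 min, oral glucose 2.5 g/kg.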

Data set [3] relates to Mus musculus. The data set is described as follows: Antidiabetic activity in wild type FVB mouse assessed as half-maximal efficacious AUC at 300 mg/kg, po by oral glucose tolerance test relative to control. It is filed as functional, organism-based. More on the design: dose 300 mg/kg.
Data set [4] relates to Mus musculus. Kind of data set: Antidiabetic activity in wild type FVB mouse assessed as reduction in blood glucose level at 300 mg/kg, po by oral glucose tolerance test relative to control. It is filed as functional, organism-based. More on the design: dose 300 mg/kg. In short, it runs like this: as §2
For data set [5], the system named is Mus musculus. The data set is described as follows: Antidiabetic activity in wild type FVB mouse assessed as reduction in blood glucose level at 10 mg/kg, po by oral glucose tolerance test. It counts as functional, organism-based. More on the design: dose 10 mg/kg. The method, boiled down:
as §2

For data set [6], the system named is Mus musculus. Kind of data set: Antidiabetic activity in wild type FVB mouse assessed as blood glucose AUC level at 300 mg/kg, po by oral glucose tolerance test relative to control. It counts as functional. The method, boiled down: as §2
Data set [7] has as its system Mus musculus. The data set is described as follows: Antidiabetic activity in Oct1/Oct2-knockout FVB mouse assessed as half-maximal efficacious AUC at 300 mg/kg, po by oral glucose tolerance test relative to control. It is filed as functional, organism-based. The arrangement: dose 300 mg/kg.
Data set [8] relates to Mus musculus. Kind of data set: Antidiabetic activity in po dosed wild type FVB mouse assessed as reduction in blood glucose level by oral glucose tolerance test relative to control. It counts as functional. The method, boiled down: as §2
The test system of data set [9] is Mus musculus. Kind of data set: Antidiabetic activity in po dosed Oct1/Oct2-knockout FVB mouse assessed as reduction in blood glucose level by oral glucose tolerance test relative to control. It counts as functional. The method, boiled down: as §2
For data set [10], the system named is Mus musculus. Kind of data set: Antidiabetic activity in Oct1/Oct2-knockout FVB mouse assessed as plasma insulin level at 300 mg/kg, po by oral glucose tolerance test. More on the design: dose 300 mg/kg. It counts as functional, organism-based. The method, boiled down:
as §1

Data set [11] relates to Mus musculus. The data set is described as follows: Antidiabetic activity in Oct1/Oct2-knockout FVB mouse assessed as reduction in blood glucose level at 10 mg/kg, po by oral glucose tolerance test. It is filed as functional, organism-based. The arrangement: dose 10 mg/kg. The method, boiled down:
as §2

The test system of data set [12] is Mus musculus. Kind of data set: Antidiabetic activity in Oct1/Oct2-knockout FVB mouse assessed as blood glucose AUC level at 300 mg/kg, po by oral glucose tolerance test relative to control. It is filed as functional. The method, boiled down:
as §2

The nature of data set [13]: Drug recovery in Oct1/Oct2-knockout FVB mouse urine assessed as corrected compound recovery by measuring nominal to observerd glomerular filtration rate ratio at 10 mg/kg, iv.
A short description of data set [14]: Drug excretion in Oct1/Oct2-knockout FVB mouse urine at 10 mg/kg, iv after 2 hrs.
A short description of data set [15]: Initial plasma concentration in wild type FVB mouse at 10 mg/kg, iv.
Data set [16] in a line: in vivo. As to conditions: FVB, mouse, iv, 10 mg/kg.
Data set [17] in a line: in vivo. As to conditions: FVB, mouse, plasma, iv, 10 mg/kg.
A short description of data set [18]: in vivo. As to conditions: FVB, mouse, plasma, iv, 10 mg/kg. The source holds these as a separate data set.
A short description of data set [19]: Clearance in Oct1/Oct2-knockout FVB mouse at 10 mg/kg, iv. The conditions noted are these: in vivo.
Data set [20] can be described thus: in vivo. The conditions noted are these: FVB, mouse, plasma, iv, 10 mg/kg. This is another data set of the same source.
Data set [21] in a line: Volume of distribution at steady state in wild type FVB mouse at 10 mg/kg, iv. As to conditions: in vivo.
Data set [22] can be described thus: Volume of distribution at steady state in Oct1/Oct2-knockout FVB mouse at 10 mg/kg, iv. The conditions noted are these: in vivo.
Data set [23] is described as follows: Drug excretion in wild type FVB mouse urine at 10 mg/kg, iv after 2 hrs.
Data set [24] can be described thus: in vivo. The conditions noted are these: FVB, mouse, plasma, iv, 10 mg/kg. This is another data set of the same source.
Data set [25] in a line: Initial plasma concentration in Oct1/Oct2-knockout FVB mouse at 10 mg/kg, iv.
Data set [26] is described as follows: Clearance in wild type FVB mouse at 10 mg/kg, iv. As to conditions: in vivo.
The nature of data set [27]: Drug recovery in wild type FVB mouse urine assessed as corrected compound recovery by measuring nominal to observerd glomerular filtration rate ratio at 10 mg/kg, iv.
The nature of data set [28]: in vivo. As to conditions: FVB, mouse, iv, 10 mg/kg. This is another data set of the same source.

On to `NC12CC3CC(CC(C3)C1)C2` [AMANTADINE], for which, in the data set with OCT2 over OCT1, the selectivity ratio amounted to 20.

As to `CC(N)Cc1ccccc1` (stereo not given) [AMPHETAMINE], the selectivity ratio with OCT2 over OCT1 amounted to 20.

One may read the ED50 as the midpoint of the dose-response relation. Take `CN(C)C(=N)NC(=N)N.Cl` [METFORMIN HYDROCHLORIDE]: the result in the data set on Mus musculus [1], in the data set with Mus musculus [2], in the data set with Mus musculus [4] and in the data set with Mus musculus [10] was Active. The AUC in the data set on Mus musculus [3] stood at 26000 ng·h/mL; in the data set with Mus musculus [7] it was 70000 ng·h/mL. Further, the outcome in the data set with Mus musculus [5] and in the data set with Mus musculus [11] was inactive. For the same molecule, the figures for the Activity with Mus musculus [6] and in the data set with Mus musculus [12] were 39% and 42%, respectively. In addition, the ED50 in the data set on Mus musculus [8] turned out to be 110 mg/kg; with Mus musculus [9], 151 mg/kg.

One may read the half-life as the time needed for the level to fall by half in the phase considered. Read a low half-life as fast loss. As usually defined, the AUC(0-t) is exposure summed from dosing to a finite time, without extrapolation to infinity. One may read the AUC(0-inf) as the area under the concentration-time curve extrapolated to infinity. In general, clearance refers to a measure of how efficiently the substance is removed, as volume per time. A word on the Vd: it is the apparent volume that relates the amount in the body to the concentration in plasma or blood. A low value points to little distribution into tissue. As for `CC[N+](CC)(CC)CC` [TETRYLAMMONIUM], the results for the dose excreted in [13] and in data set [27] were 62% and 95%, respectively. In addition, the values for the dose excreted at 2 h in [14] and in data set [23] were 30% and 35%, respectively. Further, the C0 in data set [15] was 22700 ng/mL; in data set [25], 67400 ng/mL. The values for the half-life in the data set “in vivo [16]” and in “in vivo [28]” were 18.6 min and 12 min, respectively. In addition, the results for the AUC(0-t) in “in vivo [17]” and in the data set “in vivo [24]” were 9100 ng·h/mL and 2410 ng·h/mL, respectively. Moreover, the values for the AUC(0-inf) in the data set “in vivo [18]” and in “in vivo [20]” were 2840 ng·h/mL and 9840 ng·h/mL, respectively. For the same molecule, the clearance in data set [19] was 16.9 mL/min/kg; in data set [26], 58.7 mL/min/kg. Further, the Vd amounted to 1.52 L/kg in data set [21] and 0.318 L/kg in data set [22].
